The nature of data set [1]: Cytotoxicity against human Hep3B cells assessed as growth inhibition after 72 hrs by sulforhodamine B assay. It counts as functional, cell-based, Hep 3B2. Conditions: Homo sapiens, Hep3B, 72 h; read-out: IC50. Put shortly: (§1)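 Cells were grown at 37°C, 5% CO2 in DMEM with 10% FBS. They were seeded at 1000–3000 cells/well, grown 24 h, then exposed to compound at 2.5–40 µM for 72 h. Cells were fixed in 10% TCA for 1 h at 4°C, stained with 0.4% SRB in 1% acetic acid for 10 min, and the dye solubilized in 10 mM Tris. Absorbance was read at 515 nm; runs were in triplicate; IC50 was calculated, with fits of R2 0.8–1 accepted.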
A general note: The SRB assay estimates cell density from bound dye.

Another data set concerns Mahlavu. The data set is described as follows: Induction of oxidative stress in human Mahlavu cells assessed as ROS accumulation at 10 uM after 48 hrs by DCFH-DA staining based fluorescence microscopy. It counts as functional, cell-based. The method, boiled down: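 Cells in 6-well dishes were treated with 10 µM compound or DMSO for 48 h. They were washed in PBS and stained for 15 min at 37°C in the dark with DCFH-DA solution (1 mM DCFH-DA, 10 mM glucose, 10 mM HEPES in PBS). After three PBS washes, cells were viewed by fluorescence microscopy. Selenium-deficient serum-free medium culture served as the positive control.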

In data set [2] the target is T1, Mitogen-activated protein kinase kinase kinase 5 (Homo sapiens) (UniProt Q99683).
T1 sequence (whole entry): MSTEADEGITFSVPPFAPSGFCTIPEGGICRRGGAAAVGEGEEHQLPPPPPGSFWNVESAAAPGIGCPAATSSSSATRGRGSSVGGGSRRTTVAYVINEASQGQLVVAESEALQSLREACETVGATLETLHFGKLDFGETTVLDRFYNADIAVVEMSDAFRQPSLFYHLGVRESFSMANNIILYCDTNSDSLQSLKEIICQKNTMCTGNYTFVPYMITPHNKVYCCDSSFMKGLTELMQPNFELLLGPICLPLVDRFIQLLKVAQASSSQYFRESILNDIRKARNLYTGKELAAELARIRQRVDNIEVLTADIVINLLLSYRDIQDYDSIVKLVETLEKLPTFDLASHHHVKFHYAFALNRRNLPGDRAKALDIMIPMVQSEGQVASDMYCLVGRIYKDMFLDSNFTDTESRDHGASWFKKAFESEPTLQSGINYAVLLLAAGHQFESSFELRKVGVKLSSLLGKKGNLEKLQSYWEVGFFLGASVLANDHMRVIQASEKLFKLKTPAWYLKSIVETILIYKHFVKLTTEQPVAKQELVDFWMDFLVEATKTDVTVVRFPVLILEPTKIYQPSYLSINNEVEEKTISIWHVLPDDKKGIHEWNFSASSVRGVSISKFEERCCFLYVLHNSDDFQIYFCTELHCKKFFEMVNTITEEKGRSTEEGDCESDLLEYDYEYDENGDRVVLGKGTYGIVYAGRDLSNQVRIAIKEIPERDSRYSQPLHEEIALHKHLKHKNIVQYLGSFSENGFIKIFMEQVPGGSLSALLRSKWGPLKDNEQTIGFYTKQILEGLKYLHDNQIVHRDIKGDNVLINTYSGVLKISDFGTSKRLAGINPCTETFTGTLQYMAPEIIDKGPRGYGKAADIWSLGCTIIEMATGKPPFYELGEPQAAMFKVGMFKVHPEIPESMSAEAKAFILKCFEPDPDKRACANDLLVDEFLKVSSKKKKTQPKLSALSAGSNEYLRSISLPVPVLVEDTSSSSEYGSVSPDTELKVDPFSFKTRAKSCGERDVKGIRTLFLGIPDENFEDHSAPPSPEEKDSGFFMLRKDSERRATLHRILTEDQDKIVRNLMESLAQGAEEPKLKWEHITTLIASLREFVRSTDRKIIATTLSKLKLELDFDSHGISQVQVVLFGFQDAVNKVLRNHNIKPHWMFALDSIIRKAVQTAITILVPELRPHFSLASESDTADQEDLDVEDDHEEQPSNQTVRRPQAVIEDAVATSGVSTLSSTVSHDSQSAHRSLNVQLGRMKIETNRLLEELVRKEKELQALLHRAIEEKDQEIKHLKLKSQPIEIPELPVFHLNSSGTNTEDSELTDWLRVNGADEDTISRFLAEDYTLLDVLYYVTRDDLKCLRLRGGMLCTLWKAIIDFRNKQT
The data set is described as follows: Activation of ASK1 in human Mahlavu cells assessed as SAPK/JNK phosphorylation after 24 to 48 hrs by Western blot analysis. It counts as cell-based. The method, boiled down: (§2)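 Cells were exposed to compound or DMSO control for 24 or 48 h. Lysates were loaded at […] protein per lane and immunoblotted with antibodies diluted 1:100 to 1:500 in 5% BSA-TBS-T. Targets were p-Akt (Ser473), Akt, p-GSK3-α/β (Ser21/9), GSK3-α/β, SAPK/JNK, p-SAPK/JNK (Thr183/Tyr185), PARP, p-β-catenin, β-catenin, cyclin D1, p-ASK1 (S83) and p-ASK1 (S966). Actin served as the loading control.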
Background: A western blot detects proteins with antibodies after separation by electrophoresis.

The target in data set [3] is Glycogen synthase kinase-3 beta (Homo sapiens) (UniProt P49841). Briefly: Inhibition of GSK3beta phosphorylation in human HuH7 cells after 24 to 48 hrs by Western blot analysis. The conditions noted are these: Huh-7. The format is cell-based. Put shortly:
as §2

The nature of data set [4]: Effect on un-phosphorylated beta-catenin level in human Mahlavu cells after 24 to 48 hrs by Western blot analysis. The format is ADME, cell-based. Put shortly:
as §2

Data set [5] is described as follows: Cytotoxicity against human HuH7 cells assessed as growth inhibition after 72 hrs by sulforhodamine B assay. The format is functional, cell-based, Huh-7. The conditions noted are these: Homo sapiens, Huh-7, 72 h; read-out: IC50. The method, boiled down: as §1
The nature of data set [6]: Cytotoxicity against human SNU475 cells assessed as growth inhibition after 72 hrs by sulforhodamine B assay. Conditions: Homo sapiens, SNU-475, 72 h; read-out: IC50. The format is functional, cell-based, SNU-475. Put shortly: as §1

The source made the active and inactive calls. The rule behind the calls is not given here.

These results are taken from ChEMBL document CHEMBL3751842, “Novel triazolothiadiazines act as potent anticancer agents in liver cancer cells through Akt and ASK-1 proteins” (Bioorg Med Chem, 2016).

A word on the IC50: it is the concentration needed to halve the response being measured.

Glycogen synthase kinase-3 beta (Homo sapiens), sequence (P49841 whole entry, looked up): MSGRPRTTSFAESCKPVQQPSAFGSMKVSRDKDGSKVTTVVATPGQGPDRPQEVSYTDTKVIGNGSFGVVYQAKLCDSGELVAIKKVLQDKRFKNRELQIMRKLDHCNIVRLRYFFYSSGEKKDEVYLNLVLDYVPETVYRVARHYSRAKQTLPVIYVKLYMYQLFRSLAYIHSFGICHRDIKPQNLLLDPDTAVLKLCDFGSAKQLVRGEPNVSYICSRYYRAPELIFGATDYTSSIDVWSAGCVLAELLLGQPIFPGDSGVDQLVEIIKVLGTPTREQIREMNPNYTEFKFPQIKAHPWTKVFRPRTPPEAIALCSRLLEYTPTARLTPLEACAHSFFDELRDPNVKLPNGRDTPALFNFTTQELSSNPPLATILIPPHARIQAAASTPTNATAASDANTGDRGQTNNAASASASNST

As to `Cc1ccc(C2=Nn3c(nnc3C(C)c3ccc(CC(C)C)cc3)SC2)cc1` (centres undefined), the IC50 was found to be 5.3 µM in data set [1], 5 µM in data set [5] and 8.7 µM in data set [6]. Further, the outcome (with Mahlavu; in data set [2]) was Active. In addition, in data set [3], the inhibition result is “Active”. Also, the Activity entry in data set [4] is recorded as “Non-toxic”.

Consider `COc1ccc(C2=Nn3c(nnc3C(C)c3ccc(CC(C)C)cc3)SC2)cc1` (centres undefined), for which the half-maximal inhibitory concentration (IC50) was 6.5 µM in data set [1], 3.7 µM in data set [5] and 8.5 µM in data set [6]. In addition, the outcome (in the data set on Mahlavu; in data set [2]) was Active. Moreover, in data set [3], the inhibition entry was “Active”. The Activity entry in data set [4] is “Non-toxic”.
